Measurements from ChEMBL document CHEMBL1158715, “Eremophilane-type sesquiterpene derivatives from Senecio aegyptius var. discoideus” (J Nat Prod, 2005).
The source made the active and inactive calls. The rule behind the calls is not given here.

Tests used:
Format in all cases: functional, organism-based
[1] = system: Bacillus cereus; experiment: Antimicrobial activity against Bacillus cereus El-U 8180 at 400 ug/ml
Method in brief: (§1)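 Filter paper disk diffusion on nutrient agar seeded with the test bacterium. Disks were soaked in the test solution for 30 s, then placed on the agar surface. Plates were incubated at 30 °C for 2 days. Five replicates were run per compound at each concentration. Ampicillin at 200 and 400 μg/mL served as the reference.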

[2] = system: Serratia sp.; experiment: Antimicrobial activity against Serratia El-U 9213 at 400 ug/ml; method in brief: as §1
[3] = system: Serratia sp.; experiment: Antimicrobial activity against Serratia El-U 9213 at 200 ug/ml; method in brief: as §1
[4] = system: Bacillus cereus; experiment: Antimicrobial activity against Bacillus cereus El-U 8180 at 200 ug/ml; method in brief: as §1

Structure (SMILES)	Activity [1]	Activity [2]	Activity [3]	Activity [4]
CO[C@@]12C=C3[C@H](O)CC[C@H](C)[C@@]3(C)CC1=C(C)C(=O)O2	Active	Active	Active	Active
CC1=C2C[C@]3(C)[C@@H](C)CC[C@H]4O[C@]43C[C@@]2(O)OC1=O	Active	Active	Active	Active
CO[C@@]12C[C@@]34O[C@@H]3CC[C@H](C)[C@@]4(C)CC1=C(C)C(=O)O2	Active	inactive	inactive	Active
CO[C@@]12C[C@@H]3C(=O)CC[C@H](C)[C@@]3(C)CC1=C(C)C(=O)N2	Active	inactive	inactive	Active
CC1=C2C[C@@]3(C)C(=C[C@H]2OC1=O)[C@H](O)CC[C@@H]3C	Active	inactive	inactive	Active
CC1=C2C[C@@]3(C)C(=C[C@@]2(O)OC1=O)[C@H](O)CC[C@@H]3C	Active	Active	Active	Active
